Experimental data published in publication PMC8521277 (The EMBO Journal, 2021).

Assays:
[1] = system: HeLa cells; assay: [3H]-sphingosine pulse-chase assay after expression of GCS constructs; assay type: cell-based, human; settings: 8 h chase, two independent experiments; for increase in GSL production: transfected construct 16 h
How it was run: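 HeLa cells were transfected with GCS constructs for 16 h, with non-transfected cells run alongside. Cells were pulse-labelled for 2 h with [3H]-sphingosine (final 0.1 μCi/ml) in serum-free DMEM with 1% fatty-acid-free BSA, then chased 8 h in complete medium with or without BFA (5 μg/ml). Lipids were extracted and resolved by HPTLC (chloroform/methanol/water 65:25:4). Total GSL radioactivity is given as fold change versus control, mean ± SD of two experiments, with Student's t-test.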

[2] = system: HeLa cells; assay: Localization of SL biosynthetic enzymes after Brefeldin A, immunofluorescence; assay type: cell-based, human; settings: BFA 5 μg/ml, 30 min; SMS1 also in punctate structures
[3] = target: GRASP domain of GRASP55 (recombinant protein used for ITC); assay: ITC
[4] = system: GRASP55‐GFP; assay: Co-immunoprecipitation of HA-tagged enzymes with GRASP55-GFP in HeLa cells; assay type: binding, human; settings: anti-GFP IP, anti-HA blot
How it was run: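 HeLa cells were co-transfected with HA-tagged GCS, LCS, GM3S or Gb3S plus GRASP55-GFP. Cells were lysed and immunoprecipitated with anti-GFP antibody or control IgG. Interaction was read by Western blotting with anti-HA antibody.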

[5] = system: endogenous GRASP55; assay type: binding, human; settings: HA-tagged enzymes, WI-26 fibroblasts, anti-HA IP

In the case of C[C@H]1CCC/C=C/[C@@H]2C[C@H](O)C[C@H]2[C@H](O)/C=C/C(=O)O1 [Brefeldin A, reference compound], the “effect on differences in GSL production between GCS constructs (in words)” value ([1]; BFA 5 μg/ml) is reported as “neutralized these differences” and the “localization of SL biosynthetic enzymes (in words)” value [2] is reported as “translocation of the enzymes back into the ER”.

With “GCS C-terminal cytosolic tail peptide (biotinylated, WT)” the Kd [3] was 2000 nM.

B1: Gb3S: Gb3 synthase, expressed in cells (protein)
chain: MSKPPDLLLRLLRGAPRQRVCTLFIIGFKFTFFVSIMIYWHVVGEPKEKGQLYNLPAEIPCPTLTPPTPPSHGPTPGNIFFLETSDRTNPNFLFMCSVESAARTHPESHVLVLMKGLPGGNASLPRHLGISLLSCFPNVQMLPLDLRELFRDTPLADWYAAVQGRWEPYLLPVLSDASRIALMWKFGGIYLDTDFIVLKNLRNLTNVLGTQSRYVLNGAFLAFERRHEFMALCMRDFVDHYNGWIWGHQGPQLLTRVFKKWCSIRSLAESRACRGVTTLPPEAFYPIPWQDWKKYFEDINPEELPRLLSATYAVHVWNKKSQGTRFEATSRALLAQLHARYCPTTHEAMKMYL
modifications: left off: HA, end not stated, kept
For B1, the “co-immunoprecipitation with GRASP55-GFP (in words)” value [4] was “do not interact”.

B2: GCS: GlcCer synthase, full‐length, expressed in cells (protein)
chain: MALLDLALEGMAVFGFVLFLVLWLMHFMAIIYTRLHLNKKATDKQPYSKLPGVSLLKPLKGVDPNLINNLETFFELDYPKYEVLLCVQDHDDPAIDVCKKLLGKYPNVDARLFIGGKKVGINPKINNLMPGYEVAKYDLIWICDSGIRVIPDTLTDMVNQMTEKVGLVHGLPYVADRQGFAATLEQVYFGTSHPRYYISANVTGFKCVTGMSCLMRKDVLDQAGGLIAFAQYIAEDYFMAKAIADRGWRFAMSTQVAMQNSGSYSISQFQSRMIRWTKLRINMLPATIICEPISECFVASLIIGWAAHHVFRWDIMVFFMCHCLAWFIFDYIQLRGVQGGTLCFSKLDYAVAWFIRESMTIYIFLSALWDPTISWRTGRYRLRCGGTAEEILDV
modifications: left off: HA (9aa), internal (between the two Gly residues of DPTISWRTGRYRLRCGGTAEEILDV), kept
In the case of B2, the “co-immunoprecipitation with GRASP55-GFP (in words)” value [4] is reported as “co‐immunoprecipitated with GRASP55‐GFP” and the “co-immunoprecipitation with endogenous GRASP55 (in words)” value [5] is reported as “interaction of GCS and LCS with endogenous GRASP55 was also observed”.

B3: GCS‐HAN: GCS with a HA‐tag in the N‐terminal tail (protein, UniProt Q16739 1-394, looked up)
Ceramide glucosyltransferase: MALLDLALEGMAVFGFVLFLVLWLMHFMAIIYTRLHLNKKATDKQPYSKLPGVSLLKPLKGVDPNLINNLETFFELDYPKYEVLLCVQDHDDPAIDVCKKLLGKYPNVDARLFIGGKKVGINPKINNLMPGYEVAKYDLIWICDSGIRVIPDTLTDMVNQMTEKVGLVHGLPYVADRQGFAATLEQVYFGTSHPRYYISANVTGFKCVTGMSCLMRKDVLDQAGGLIAFAQYIAEDYFMAKAIADRGWRFAMSTQVAMQNSGSYSISQFQSRMIRWTKLRINMLPATIICEPISECFVASLIIGWAAHHVFRWDIMVFFMCHCLAWFIFDYIQLRGVQGGTLCFSKLDYAVAWFIRESMTIYIFLSALWDPTISWRTGRYRLRCGGTAEEILDV
modifications: HA tag in N-terminal tail
B3 was tested, and the “increase in GSL production” value [1] was 2.6 fold.

B4: GCS‐HAC: GCS with a HA‐tag at the C‐terminus (protein, UniProt Q16739 1-394, looked up)
Ceramide glucosyltransferase: MALLDLALEGMAVFGFVLFLVLWLMHFMAIIYTRLHLNKKATDKQPYSKLPGVSLLKPLKGVDPNLINNLETFFELDYPKYEVLLCVQDHDDPAIDVCKKLLGKYPNVDARLFIGGKKVGINPKINNLMPGYEVAKYDLIWICDSGIRVIPDTLTDMVNQMTEKVGLVHGLPYVADRQGFAATLEQVYFGTSHPRYYISANVTGFKCVTGMSCLMRKDVLDQAGGLIAFAQYIAEDYFMAKAIADRGWRFAMSTQVAMQNSGSYSISQFQSRMIRWTKLRINMLPATIICEPISECFVASLIIGWAAHHVFRWDIMVFFMCHCLAWFIFDYIQLRGVQGGTLCFSKLDYAVAWFIRESMTIYIFLSALWDPTISWRTGRYRLRCGGTAEEILDV
modifications: C-terminal HA tag
B4 was tested, and the “increase in GSL production” value [1] was 2.3 fold.

B5: GM3S: GM3 synthase, expressed in cells (protein)
chain: MRTKAAGCAERRPLQPRTEAAAAPAGRAMPSEYTYVKLRSDCSRPSLQWYTRAQSKMRRPSLLLKDILKCTLLVFGVWILYILKLNYTTEECDMKKMHYVDPDHVKRAQKYAQQVLQKECRPKFAKTSMALLFEHRYSVDLLPFVQKAPKDSEAESKYDPPFGFRKFSSKVQTLLELLPEHDLPEHLKAKTCRRCVVIGSGGILHGLELGHTLNQFDVVIRLNSAPVEGYSEHVGNKTTIRMTYPEGAPLSDLEYYSNDLFVAVLFKSVDFNWLQAMVKKETLPFWVRLFFWKQVAEKIPLQPKHFRILNPVIIKETAFDILQYSEPQSRFWGRDKNVPTIGVIAVVLATHLCDEVSLAGFGYDLNQPRTPLHYFDSQCMAAMNFQTMHNVTTETKFLLKLVKEGVVKDLSGGIDREF
modifications: left off: HA, end not stated, kept
B5 was tested, and the “co-immunoprecipitation with GRASP55-GFP (in words)” value [4] was “do not interact”.

B6: GCS‐Δ3C (protein)
chain: MALLDLALEGMAVFGFVLFLVLWLMHFMAIIYTRLHLNKKATDKQPYSKLPGVSLLKPLKGVDPNLINNLETFFELDYPKYEVLLCVQDHDDPAIDVCKKLLGKYPNVDARLFIGGKKVGINPKINNLMPGYEVAKYDLIWICDSGIRVIPDTLTDMVNQMTEKVGLVHGLPYVADRQGFAATLEQVYFGTSHPRYYISANVTGFKCVTGMSCLMRKDVLDQAGGLIAFAQYIAEDYFMAKAIADRGWRFAMSTQVAMQNSGSYSISQFQSRMIRWTKLRINMLPATIICEPISECFVASLIIGWAAHHVFRWDIMVFFMCHCLAWFIFDYIQLRGVQGGTLCFSKLDYAVAWFIRESMTIYIFLSALWDPTISWRTGRYRLRCGGTAEEI
modifications: left off: HA (9aa), internal (between the two Gly residues of DPTISWRTGRYRLRCGGTAEEI), kept
In the case of B6, the “co-immunoprecipitation with endogenous GRASP55 (in words)” value [5] is reported as “impaired the interaction”.

B7: LCS: LacCer synthase, expressed in cells (protein)
chain: MRARRGLLRLPRRSLLAALFFFSLSSSLLYFVYVAPGIVNTYLFMMQAQGILIRDNVRTIGAQVYEQVLRSAYAKRNSSVNDSDYPLDLNHSETFLQTTTFLPEDFTYFANHTCPERLPSMKGPIDINMSEIGMDYIHELFSKDPTIKLGGHWKPSDCMPRWKVAILIPFRNRHEHLPVLFRHLLPMLQRQRLQFAFYVVEQVGTQPFNRAMLFNVGFQEAMKDLDWDCLIFHDVDHIPESDRNYYGCGQMPRHFATKLDKYMYLLPYTEFFGGVSGLTVEQFRKINGFPNAFWGWGGEDDDLWNRVQNAGYSVSRPEGDTGKYKSIPHHHRGEVQFLGRYALLRKSKERQGLDGLNNLNYFANITYDALYKNITVNLTPELAQVNEY
modifications: left off: HA, end not stated, kept
B7 was tested, and the “co-immunoprecipitation with GRASP55-GFP (in words)” value [4] was “co‐immunoprecipitated with GRASP55‐GFP” and the “co-immunoprecipitation with endogenous GRASP55 (in words)” value [5] was “interaction of GCS and LCS with endogenous GRASP55 was also observed”.
